Experimental data from ChEMBL document CHEMBL1131058, “Studies on quinazolines and 1,2,4-benzothiadiazine 1,1-dioxides. 8.1, 2 synthesis and pharmacological evaluation of tricyclic fused quinazolines and 1,2,4-benzothiadiazine 1,1-dioxides as potential alpha1-adrenoceptor antagonists” (J Med Chem, 1998).

Legend:
[1] = biological target: T1, Adrenergic receptor alpha-1 (Rattus norvegicus, UniProt P15823+P23944+P43140); assay: Binding affinity towards Alpha-1 adrenergic receptor measured by displacement of [3H]prazosin from rat brain cortex membranes; assay type: cell membranes, Membrane
T1 sequence (P15823 whole entry): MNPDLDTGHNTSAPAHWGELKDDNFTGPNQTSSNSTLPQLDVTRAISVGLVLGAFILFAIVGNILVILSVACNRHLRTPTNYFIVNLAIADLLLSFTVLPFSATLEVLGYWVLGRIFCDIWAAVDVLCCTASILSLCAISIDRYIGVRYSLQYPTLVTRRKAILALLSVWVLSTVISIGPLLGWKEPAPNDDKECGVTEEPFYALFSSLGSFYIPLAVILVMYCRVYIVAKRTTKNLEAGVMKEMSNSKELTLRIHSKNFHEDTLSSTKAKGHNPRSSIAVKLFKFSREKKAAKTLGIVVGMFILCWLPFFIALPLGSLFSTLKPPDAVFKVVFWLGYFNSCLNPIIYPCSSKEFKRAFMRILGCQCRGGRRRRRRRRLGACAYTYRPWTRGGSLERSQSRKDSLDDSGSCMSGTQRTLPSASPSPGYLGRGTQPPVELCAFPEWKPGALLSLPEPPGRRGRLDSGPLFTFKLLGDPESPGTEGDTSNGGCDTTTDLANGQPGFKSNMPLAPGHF
T1 sequence (P23944 whole entry): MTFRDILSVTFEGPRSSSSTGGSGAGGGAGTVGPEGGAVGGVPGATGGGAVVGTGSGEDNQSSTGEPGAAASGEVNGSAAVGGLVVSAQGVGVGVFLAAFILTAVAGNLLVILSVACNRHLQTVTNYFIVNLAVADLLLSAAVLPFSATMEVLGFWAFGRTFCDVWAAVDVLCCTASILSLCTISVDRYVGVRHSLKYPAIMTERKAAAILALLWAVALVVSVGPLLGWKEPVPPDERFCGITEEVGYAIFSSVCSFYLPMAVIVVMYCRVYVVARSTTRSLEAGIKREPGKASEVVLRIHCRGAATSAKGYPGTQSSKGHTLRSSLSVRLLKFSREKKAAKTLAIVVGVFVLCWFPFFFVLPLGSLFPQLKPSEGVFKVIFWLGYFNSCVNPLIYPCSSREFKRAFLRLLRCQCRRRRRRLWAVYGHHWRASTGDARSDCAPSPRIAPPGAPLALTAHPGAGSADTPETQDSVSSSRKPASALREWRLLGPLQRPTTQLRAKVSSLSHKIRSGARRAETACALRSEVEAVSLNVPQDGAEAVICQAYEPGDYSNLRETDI
T1 sequence (P43140 whole entry): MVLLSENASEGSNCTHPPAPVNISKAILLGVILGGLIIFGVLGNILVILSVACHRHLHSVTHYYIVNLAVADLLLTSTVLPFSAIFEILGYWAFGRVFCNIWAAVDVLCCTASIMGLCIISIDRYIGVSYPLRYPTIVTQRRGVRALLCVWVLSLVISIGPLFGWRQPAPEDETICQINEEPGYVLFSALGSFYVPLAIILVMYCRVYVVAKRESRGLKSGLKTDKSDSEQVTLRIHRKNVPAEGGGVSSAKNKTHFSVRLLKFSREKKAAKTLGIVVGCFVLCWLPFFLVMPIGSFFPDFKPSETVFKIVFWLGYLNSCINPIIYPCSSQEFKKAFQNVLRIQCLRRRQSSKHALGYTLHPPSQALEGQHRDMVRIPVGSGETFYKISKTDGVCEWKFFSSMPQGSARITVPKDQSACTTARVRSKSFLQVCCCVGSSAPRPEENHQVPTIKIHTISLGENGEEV
How it was run: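 Triplicate competition binding against 0.2-0.25 nM [³H]prazosin in Tris buffer pH 7.4, 30 min at room temperature. Competitor range 0.1-200 nM. Nonspecific binding defined with 10 µM phentolamine. Reaction stopped by GF/B filtration with two cold Tris washes. Membrane protein 300-400 µg per assay. Ki calculated from the data; mean ± SEM of 3-6 experiments.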

[2] = biological target: T2, Adrenergic receptor alpha-2 (Rattus norvegicus, UniProt P22086+P19328+P22909); assay: Displacement of clonidine from Alpha-2 adrenergic receptor in rat brain cortex; assay type: tissue-based
T2 sequence (P22086 whole entry): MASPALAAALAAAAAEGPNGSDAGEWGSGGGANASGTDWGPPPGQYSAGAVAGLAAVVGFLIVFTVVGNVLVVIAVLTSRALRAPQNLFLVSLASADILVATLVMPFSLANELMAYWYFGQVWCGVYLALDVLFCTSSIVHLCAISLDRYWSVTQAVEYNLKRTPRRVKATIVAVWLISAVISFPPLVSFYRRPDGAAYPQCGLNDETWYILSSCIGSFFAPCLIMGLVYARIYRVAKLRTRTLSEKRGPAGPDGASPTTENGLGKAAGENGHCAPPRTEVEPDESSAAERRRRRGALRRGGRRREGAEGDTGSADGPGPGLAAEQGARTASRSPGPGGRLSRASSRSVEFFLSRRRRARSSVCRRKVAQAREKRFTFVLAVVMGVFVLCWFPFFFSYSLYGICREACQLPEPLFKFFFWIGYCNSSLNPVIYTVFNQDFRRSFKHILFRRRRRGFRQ
T2 sequence (P19328 whole entry): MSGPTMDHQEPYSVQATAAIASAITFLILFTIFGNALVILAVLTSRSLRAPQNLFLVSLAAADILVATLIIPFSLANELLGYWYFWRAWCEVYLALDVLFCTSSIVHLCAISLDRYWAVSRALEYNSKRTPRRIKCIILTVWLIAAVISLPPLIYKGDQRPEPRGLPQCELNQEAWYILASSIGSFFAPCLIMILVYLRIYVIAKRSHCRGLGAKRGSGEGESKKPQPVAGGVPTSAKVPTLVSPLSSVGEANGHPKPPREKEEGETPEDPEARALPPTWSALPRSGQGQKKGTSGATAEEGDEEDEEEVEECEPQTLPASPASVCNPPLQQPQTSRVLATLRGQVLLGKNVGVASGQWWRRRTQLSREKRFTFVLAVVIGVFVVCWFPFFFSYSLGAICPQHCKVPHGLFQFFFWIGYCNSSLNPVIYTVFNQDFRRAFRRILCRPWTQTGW
T2 sequence (P22909 whole entry): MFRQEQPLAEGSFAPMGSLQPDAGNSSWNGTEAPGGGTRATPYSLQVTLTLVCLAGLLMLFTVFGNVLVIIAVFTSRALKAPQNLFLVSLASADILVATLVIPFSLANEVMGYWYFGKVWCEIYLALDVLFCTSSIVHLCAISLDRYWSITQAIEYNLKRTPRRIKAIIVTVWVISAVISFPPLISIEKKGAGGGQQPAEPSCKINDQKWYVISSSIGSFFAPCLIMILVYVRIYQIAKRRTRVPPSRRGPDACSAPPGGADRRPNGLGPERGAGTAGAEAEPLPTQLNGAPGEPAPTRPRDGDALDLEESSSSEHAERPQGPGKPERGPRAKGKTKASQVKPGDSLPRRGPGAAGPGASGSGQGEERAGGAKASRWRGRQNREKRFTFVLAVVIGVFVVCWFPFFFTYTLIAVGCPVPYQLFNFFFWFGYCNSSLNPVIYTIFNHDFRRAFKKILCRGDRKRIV
How it was run: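 α2 competition binding run in triplicate with 1 nM [³H]clonidine plus 10 mM MgCl₂ in Tris pH 7.4, 30 min at room temperature. Test compounds at 1-100 µM. Nonspecific binding defined with 10 µM clonidine. Membranes collected on GF/B filters and washed twice with cold Tris. Protein 300-400 µg per assay. Ki given as mean ± SEM of 3-6 experiments.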

[3] = Selectivity ratio for binding affinity towards alpha2 and alpha-1 adrenoceptors
How it was run: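 Ratio of α2 Ki ([³H]clonidine binding) to α1 Ki ([³H]prazosin binding), both measured in rat cortical membrane competition assays.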

Structure (SMILES)	Ki [1]	Ki [2]	Ratio [3]
Oc1nc2ccccc2c2nc(CN3CCN(c4ccccc4Cl)CC3)c(Br)n12	> 10 µM		
O=c1c2ccccc2nc2scc(CN3CCN(c4ccccc4Cl)CC3)n12	> 10 µM		
Oc1nc2ccccc2c2nc(CN3CCN(c4ccccc4Cl)CC3)cn12	0.00929 µM	4510 nM	486
Oc1nc2ccccc2c2nc(Br)c(CN3CCN(c4ccccc4Cl)CC3)n12	> 10 µM		
Cn1c(=O)n2c(Br)c(CN3CCN(c4ccccc4Cl)CC3)nc2c2ccccc21	> 10 µM		
Cn1c(=O)n2c(CN3CCN(c4ccccc4Cl)CC3)c(Br)nc2c2ccccc21	> 10 µM		
Cn1c(=O)n2c(CN3CCN(c4ccccc4Cl)CC3)cnc2c2ccccc21	0.00428 µM	525 nM	123
O=c1c2ccccc2nc2sc(Br)c(CN3CCN(c4ccccc4Cl)CC3)n12	> 10 µM		
Cn1c(=O)n2cc(CN3CCN(c4ccccc4Cl)CC3)nc2c2ccccc21	0.0141 µM	513 nM	36

Continued, values first:

Ki [1]	Ki [2]	Ratio [3]	Structure (SMILES)
0.0118 µM	2290 nM	194	O=S1(=O)c2ccccc2NC2=NCC(CN3CCN(c4ccccc4Cl)CC3)N21 (stereo not given)
> 10 µM			COc1ccccc1N1CCN(Cc2c(Br)nc3c4ccccc4nc(O)n23)CC1
> 10 µM			COc1ccccc1N1CCN(Cc2nc3c4ccccc4nc(O)n3c2Br)CC1
> 10 µM			COc1ccccc1N1CCN(Cc2c(Br)sc3nc4ccccc4c(=O)n23)CC1
0.0065 µM	3250 nM	499	COc1ccccc1N1CCN(Cc2cn3c(=O)n(C)c4ccccc4c3n2)CC1
> 10 µM			COc1ccccc1N1CCN(Cc2csc3nc4ccccc4c(=O)n23)CC1
0.0061 µM	3090 nM	506	COc1ccccc1N1CCN(Cc2cnc3c4ccccc4n(C)c(=O)n23)CC1
> 10 µM			COc1ccccc1N1CCN(Cc2nc3c4ccccc4n(C)c(=O)n3c2Br)CC1
0.186 µM			COc1ccccc1N1CCN(CC2CN=C3Nc4ccccc4C(=O)N32)CC1 (stereo not given)
> 10 µM			COc1ccccc1N1CCN(CC2CSc3nc4ccccc4c(=O)n32)CC1 (stereo not given)
0.00495 µM	460 nM	93	COc1ccccc1N1CCN(CC2CN=C3Nc4ccccc4S(=O)(=O)N32)CC1 (stereo not given)
> 10 µM			COc1ccccc1N1CCN(Cc2c(Br)nc3c4ccccc4n(C)c(=O)n23)CC1
